sPLA2-III inh – Inhibits HGIII-sPLA2 liposome hydrolysis, primary screen. QFRET BODIPY PC-A2 liposome hydrolysis, fluorescence. inhibition, % at 12.2 µM. 0.56% of 370,000 active. AID 743126;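 active = inhibition above mean plus 3 SD of compounds lying within the high and low control bounds, cut at about 19% in these data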
Target sequence (Q9NZ20 whole entry, looked up): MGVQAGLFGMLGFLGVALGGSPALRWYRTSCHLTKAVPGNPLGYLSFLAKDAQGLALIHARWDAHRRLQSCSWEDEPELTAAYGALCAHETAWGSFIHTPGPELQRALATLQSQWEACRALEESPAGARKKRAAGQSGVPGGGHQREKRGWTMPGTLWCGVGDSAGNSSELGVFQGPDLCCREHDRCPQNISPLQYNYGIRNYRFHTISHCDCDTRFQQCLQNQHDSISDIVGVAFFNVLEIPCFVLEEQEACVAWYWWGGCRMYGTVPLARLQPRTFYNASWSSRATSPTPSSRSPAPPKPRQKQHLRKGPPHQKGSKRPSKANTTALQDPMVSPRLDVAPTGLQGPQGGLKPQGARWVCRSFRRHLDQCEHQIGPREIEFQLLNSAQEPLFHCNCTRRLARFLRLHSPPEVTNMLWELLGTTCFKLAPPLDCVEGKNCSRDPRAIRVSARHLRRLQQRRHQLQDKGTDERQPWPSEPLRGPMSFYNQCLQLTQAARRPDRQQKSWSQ
PfM18AAP inh – PfM18AAP enzyme inhibition; 1.2% of 290,000 active; recombinant PfM18AAP, H-Glu-NHMec fluorogenic cleavage; AID 1822; inhibition, % at 7.35 µM;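 active = inhibition above the campaign mean inhibition over all tested compounds plus 3 SD, cut at about 28% in these data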
IMP-1 inh – blocks Pseudomonas aeruginosa IMP-1 metallo-beta-lactamase. purified IMP-1, nitrocefin hydrolysis, epi-absorbance fluorescence. inhibition, % at 5.6 µM. 0.45% of 290,000 active;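 active = inhibition above the mean plus 3 SD of all compounds in the same screening run, cut at about 4.5% in these data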
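System: purified recombinant IMP-1 beta-lactamase. Medium: Zinc- and detergent-supplemented HEPES buffer, pH 7.1. Compound: one 5.6 µM dose […]. Schedule: 15 min preincubation plus 25 min reaction at 25 °C. Technique: Epi-absorbance fluorescence, 480 nm excitation, 530 nm emission.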
VIM-2 inh – blocks Pseudomonas aeruginosa VIM-2 metallo-beta-lactamase; inhibition, % at 5.6 µM; purified VIM-2, nitrocefin hydrolysis, epi-absorbance fluorescence; AID 1527; 0.89% of 290,000 active;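 active = inhibition above the mean of all tested compounds plus 3 SD, cutoff set per screening run, cut at about 7.5% in these data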;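 also: red hydrolysis product quenches plate fluorescence so inhibitors raise well fluorescence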
Of the large screens only hits and unclear results are named; the others gave an inactive call. In the library only some 2.4% were active in any assay of this set; here they are far more common.

COc1ccc(Cl)cc1S(=O)(=O)Nc1ncn[nH]1	none
CCN1CCN(C(=O)Cn2nc(C)c3sc4ccccc4c3c2=O)CC1	VIM-2 inh 9.3
CN(C)C=Nc1nonc1-c1ncn[nH]1	PfM18AAP inh 29.9
CCCC[C@H]1C2CC(OC(=O)Nc3ccc(C)cc3)C(C2)[C@H]2CCCCN21 (stereo not given in full)	none (no result: PfM18AAP inh, IMP-1 inh, VIM-2 inh)
Cc1ccc(CN2CCCCC(NC(=O)c3ccc4ccccc4c3)C2=O)cc1 (stereo not given)	none (no result: PfM18AAP inh, IMP-1 inh, VIM-2 inh)
O=C(NCc1ccco1)c1cc2ccc(O)cc2oc1=O	PfM18AAP inh 28.4
COc1ccc(-c2cc(C(F)(F)F)n3nc(C(=O)NCc4ccco4)cc3n2)cc1OC	VIM-2 inh 8.7
CCOc1ccc(Nc2nc(Cc3nnc(SCC(=O)NCc4ccco4)n3CC)cs2)cc1	PfM18AAP inh 30.2
CC(=O)OCCNc1cc(N2CCN(C)CC2)c2noc3c2c1C(=O)c1ccccc1-3	VIM-2 inh 8.2
N=C1C(c2nc(-c3ccc(F)cc3)cs2)=C(O)CN1CCCN1CCOCC1	VIM-2 inh 12
CCN1C(=O)c2cccc3c(S(=O)(=O)Nc4ccc(O)c(C(=O)O)c4)ccc1c23	VIM-2 inh 8.2
Cc1cccc(C(=O)Nc2c(-c3ccc(C(F)(F)F)cc3)nc3ncccn23)c1	none (no result: PfM18AAP inh, IMP-1 inh, VIM-2 inh)
CN(C)c1ccc(N=Nc2nc3ccccc3n2C)cc1	sPLA2-III inh 32
O=C(c1cc2ccccc2o1)N1CCN=C1SCc1cccnc1	VIM-2 inh 9.4
CCC(C)NCCOc1ccccc1C (stereo not given)	IMP-1 inh 27.7
CCOC(=O)c1sc2nc[nH]c(=O)c2c1C	IMP-1 inh 5.2
O=C(CSc1nnc(NC(=O)Cc2ccccc2)s1)NCC1CCCO1 (stereo not given)	none
Cc1ccc(-c2nn3nnnc3c3ccccc23)cc1C	none
Cc1ccc(N/C(CSC(N)=O)=N\S(=O)(=O)c2ccc(C)cc2)cc1	IMP-1 inh 5.0
CC(C)CN1C(=O)[C@@]2(CC(=O)N(C)C2c2ccccc2)c2cc(-n3cc(CN(C)C)nn3)ccc21 (stereo not given in full)	none (no result: PfM18AAP inh, IMP-1 inh, VIM-2 inh)
COC(=O)C1CN(Cc2ccc(OC)cc2)CCS(=O)(=O)N1Cc1cn(Cc2ccc(OC)cc2)nn1 (stereo not given)	none (no result: PfM18AAP inh, IMP-1 inh, VIM-2 inh)
COC(=O)[C@@H]1N=C(c2ccc(OC)cc2)O[C@]12C(=O)N(Cc1cn(-c3ccccc3)nn1)c1cccc(Cl)c12	none (no result: PfM18AAP inh, IMP-1 inh, VIM-2 inh)
CCNC(=S)/N=C(/Nc1ccccc1)Nc1nc(C)cc(C)n1	PfM18AAP inh 30
C=C(C)/C=C1/CN(Cc2ccc3c(c2)OCO3)C(=N)N1C(=O)OCc1ccccc1	none (no result: PfM18AAP inh, IMP-1 inh, VIM-2 inh)
Cc1ccc(C)c(N2CCN(C(=O)c3cc4c(C)nc5ccccc5c4o3)CC2)c1	none
CCN(CC)c1ccc(NC(=O)C2CCCN(S(=O)(=O)c3cccnc3)C2)c(C)c1 (stereo not given)	PfM18AAP inh 28.4
Cc1ccc(C(=O)c2coc3cc([N+](=O)[O-])c(O)c([N+](=O)[O-])c23)cc1	PfM18AAP inh 33
O=C(Nc1nccs1)C1CCN(S(=O)(=O)c2cccnc2)CC1	none (no result: PfM18AAP inh, IMP-1 inh, VIM-2 inh)
CN(C)[C@@H]1C(=O)C(C(=O)NCN2CCCC2)=C(O)[C@@]2(O)C(=O)C3=C(O)c4c(O)cccc4[C@@](C)(O)C3CC12 (stereo not given in full)	PfM18AAP inh 28.4, IMP-1 inh 5.7 (no result: sPLA2-III inh)
COc1ccc(CN(CCN2CCOCC2)C(=O)c2cc(F)ccc2F)cc1OC	none (no result: PfM18AAP inh, IMP-1 inh, VIM-2 inh)
O=C(C1CCC1)N1CCc2cc(S(=O)(=O)N3CCCC3)ccc21	none (no result: PfM18AAP inh, IMP-1 inh, VIM-2 inh)
CC(C)C[C@H]1COc2cc(N3CCCC3)ccc2S(=O)(=O)N1C	none (no result: PfM18AAP inh, IMP-1 inh, VIM-2 inh)
Cc1ccc(N(C)c2nc(N)nc(N)c2N=O)cc1	none (no result: PfM18AAP inh, IMP-1 inh, VIM-2 inh)
Cc1cc(C)cc(NC(=S)N2CCN(c3ccc(F)cc3)CC2)c1	none
O=Cc1cc(N=Nc2ccccc2Cl)ccc1O	IMP-1 inh 9.7
COC(=O)c1c(NC(=O)COc2ccc(Cl)cc2)sc2c1CC(C)(C)NC2(C)C	none
COc1ccc(-c2nc3c(c(SCC(=O)N4CCOCC4)n2)Cc2c(CO)cnc(C)c2O3)cc1	IMP-1 inh 6.3
CC(=O)Nc1ccccc1-c1ccc(C)o1	none
CC1CCN(S(=O)(=O)c2cccc(S(=O)(=O)N3CCOCC3)c2)CC1	IMP-1 inh 5.4
NCCNC(=O)c1c(O)c2cccc3c2n(c1=O)CCC3	VIM-2 inh 12
Cc1cccc(C)c1NC(=O)C1CCN(c2ncccn2)CC1	none (no result: PfM18AAP inh, IMP-1 inh, VIM-2 inh)
Cn1c(SC/C=C/c2ccccc2)nnc1-c1cccnc1	none (no result: PfM18AAP inh, IMP-1 inh, VIM-2 inh)
CC(=O)Nc1ccc(N(C(=O)Cn2nnc3ccccc32)C(C(=O)NC2CCCC2)c2ccc(O)c(O)c2)cc1 (stereo not given)	PfM18AAP inh 65
COc1ccc(-c2csc(=Nc3ccccc3)n2CCO)cc1	PfM18AAP inh 30
NC(CCCCCP(=O)(c1ccccc1)c1ccccc1)C(=O)O (stereo not given)	IMP-1 inh 28.4 (no result: sPLA2-III inh)
CC(Oc1ccc2c(c1)oc(=O)c1ccccc12)C(=O)NCCCN1CCOCC1 (stereo not given)	VIM-2 inh 12
O=C(O)c1cc(O)c2c(c1)C(=O)c1cccc(O)c1C2=O	PfM18AAP inh 28, IMP-1 inh 4.6
O=C(/C=C/Nc1cccc(C(F)(F)F)c1)C(F)(F)F	IMP-1 inh 5.9
Cc1[nH]c2ccccc2c1C(=O)CSC(=S)N1CCN(C)CC1	VIM-2 inh 12
Cc1cc(C)cc(NC(=O)CN(c2ccc(F)cc2)S(C)(=O)=O)c1	IMP-1 inh 7.4
Nn1cnnc1N/N=C/c1cc(Br)cc(Br)c1O	PfM18AAP inh 52.2
Cc1ccc2nc(C(Cl)(Cl)Cl)nc(N/N=C/c3ccc([N+](=O)[O-])cc3)c2c1	none (no result: PfM18AAP inh, IMP-1 inh, VIM-2 inh)
O=C(Nc1ccc(Cl)cc1)c1cc(-c2cccs2)on1	IMP-1 inh 15
O=C(O)CC(CP(=O)(c1ccccc1)c1ccccc1)C(=O)O (stereo not given)	none
Cc1ccc2cc(CN(CCCN(C)C)C(=O)NCc3ccccc3)c(=O)[nH]c2c1C	VIM-2 inh 7.8
Cc1cccc(N2CCN(C(=S)c3ccc([N+](=O)[O-])cc3)CC2)c1	PfM18AAP inh 30
O=C(Nc1ccccc1O)C(c1ccccc1)c1ccccc1	none
COc1ccc2cc(C(=O)NCc3ccco3)c(=O)oc2c1	none
CCC(C)[C@H]1COCCS(=O)(=O)N1Cc1ccc(Br)cc1 (stereo not given in full)	none
Cc1ccc(C(=O)Nc2ccc(N3CCN(C)CC3)cc2)cc1	VIM-2 inh 9.7
O=C(COc1cc(Cl)c(Cl)cc1Cl)Nc1ccncc1	none
O=C1c2ccccc2C(=O)c2c(NCc3cccnc3)cccc21	none
N#Cc1ccccc1OCCN1C(=O)c2ccccc2C1=O	none
CCCCCCCCCn1c2c(c(=N)c3c1CCC3)CCC2	none (no result: sPLA2-III inh)
CCn1c(COc2ccc(C)cc2)nnc1SCC(=O)NCc1ccco1	none
COC(=O)[C@H]1C[C@@]2(N3CCCCC3)c3ccccc3N[C@H]2N1S(=O)(=O)c1ccc([N+](=O)[O-])cc1	none (no result: PfM18AAP inh, IMP-1 inh, VIM-2 inh)
Cc1ccc(-c2cc(C(=O)NN=Cc3cccc(OCc4ccccc4)c3)[nH]n2)cc1C	none (no result: PfM18AAP inh, IMP-1 inh, VIM-2 inh)
COc1ccc(NC(=O)c2cc3c(=O)n(C)c4ccccc4c3s2)cc1OC	none
COc1ccc(OC)c(S(=O)(=O)N(C)CC(=O)N2CCN(c3ccccc3F)CC2)c1	IMP-1 inh 17

Assay outcomes as filed in PubChem.
